Sampled rows, rich in hits. Any-hit rate of the full collection: about 1.4%.
PvdQ inh = blocks Pseudomonas aeruginosa PvdQ acylase activity; purified PvdQ acylase, fluorescence plate reader; 0.063% of 340,000 active; inhibition, % at 10 µM; in the data active = inhibition above about 30%, passing the limit was not always enough
CDK5 inh = blocks human CDK5/p35 kinase activity. AID 488839. 0.01% of 330,000 active. inhibition, % at 10 µM. Q00535+Q15078. Recombinant CDK5/p35, ADP-Glo luminescence, 60 min;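 active = highest replicate inhibition of at least 50% and at least 75% of replicates reaching 50%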
Target sequence (Q00535 whole entry, looked up): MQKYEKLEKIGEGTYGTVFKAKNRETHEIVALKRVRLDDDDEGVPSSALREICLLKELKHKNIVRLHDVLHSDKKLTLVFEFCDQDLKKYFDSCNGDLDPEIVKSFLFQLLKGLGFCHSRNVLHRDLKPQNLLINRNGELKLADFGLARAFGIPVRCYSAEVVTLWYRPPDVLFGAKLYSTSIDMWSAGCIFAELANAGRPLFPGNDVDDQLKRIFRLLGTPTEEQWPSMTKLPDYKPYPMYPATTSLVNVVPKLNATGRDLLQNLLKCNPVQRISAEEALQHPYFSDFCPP
Target sequence (Q15078 whole entry, looked up): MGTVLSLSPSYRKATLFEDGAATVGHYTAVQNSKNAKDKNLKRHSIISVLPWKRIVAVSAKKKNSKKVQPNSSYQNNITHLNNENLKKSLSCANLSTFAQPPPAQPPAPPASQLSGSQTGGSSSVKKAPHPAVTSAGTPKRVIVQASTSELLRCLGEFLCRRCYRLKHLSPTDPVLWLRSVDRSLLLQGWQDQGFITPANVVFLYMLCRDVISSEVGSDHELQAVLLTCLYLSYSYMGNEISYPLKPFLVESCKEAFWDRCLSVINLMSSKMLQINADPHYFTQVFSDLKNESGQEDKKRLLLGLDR
CAL PDZ FP-1 = blocks peptide binding to the human CAL PDZ domain; 0.92% of 300,000 active; AID 602252; Q9HD26; inhibition, % at 24.9 µM; purified CAL PDZ, TMR-peptide fluorescence polarization, 1 h;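 active = mean inhibition of at least 30% with at least half of replicates also reaching 30%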
CAL PDZ FP-2 = blocks peptide binding to human CAL PDZ domain; 0.02% of 330,000 active; AID 504414; purified CAL PDZ, TMR-peptide fluorescence polarization, 1 h; inhibition, % at 20 µM;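 active = highest replicate inhibition of at least 40%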
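System: purified tagged CAL PDZ domain construct (CerCALP). Schedule: 1 h incubation at room temperature before polarization reading. Medium: 25 mM sodium phosphate pH 7.4, 150 mM NaCl, TCEP, IgG, Thesit. Read-out: percent inhibition from loss of millipolarization. Measured by: FP readout, S and P plane fluorescence. Probe or stimulus: fluorescent TMR peptide probe.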
DYRK1A inh = inhibitors of rat Dyrk1A kinase; Q63470; ADP-Glo luminescence, NFATc1 peptide; inhibition, % at 12.5 µM; 0.43% of 310,000 active; AID 504441; in the data active = inhibition above about 50%
TbMetRS inhib = blocks T. brucei methionyl-tRNA synthetase activity; AID 624268; inhibition, % at 11.9 µM; 0.4% of 360,000 active; purified T. brucei MetRS, ATP depletion, Kinase-Glo luminescence;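 active = inhibition above a per-plate cutoff of the control wells' mean inhibition plus 3 SD, cut at about 5.5% in these data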
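Dosing: 11.9 µM single point; system: parasite MetRS enzyme; technique: luminescence of leftover ATP; times: 15 min enzyme-compound preincubation, 2 h reaction, 10 min detection, 25 °C; replicates: each compound tested once; read-out basis: percent inhibition relative to median high and low control wells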
Hits are given with their value.

Results for Clc1cncc(Cl)c1N/N=C/c1ccncc1 ?
PvdQ inh: inactive; CDK5 inh: 52.1; CAL PDZ FP-1: inactive; CAL PDZ FP-2: inactive; DYRK1A inh: inactive; TbMetRS inhib: inactive

Results for O=C(c1cc(Cl)cc(Cl)c1)N1CCC2CC1c1cc(N3CCCCC3)ccc12 (stereo unspecified) ?
TbMetRS inhib: inactive

Results for CC(=O)c1ccc(NC(=S)N(CCCN(C)C)Cc2ccccc2)cc1 ?
PvdQ inh: inactive; CDK5 inh: inactive; CAL PDZ FP-1: 58; CAL PDZ FP-2: inactive; DYRK1A inh: inactive; TbMetRS inhib: inactive

How did CCCCCCCCN1C(=O)[C@H](CC(=O)N2CCSCC2)C[C@@]2(C(=O)OC)CCCCC=C12 do in these assays?
TbMetRS inhib: inactive

How did CC(C)NC(=O)C1(C)CN(S(C)(=O)=O)CC(=O)N1Cc1ccco1 (stereo unspecified) do in these assays?
TbMetRS inhib: inactive

What do the screens show for `COC(=O)c1ccc2nc(-c3ccco3)c(Cc3ccccc3)n2c1`?
TbMetRS inhib: inactive

What do the screens show for `O=C(NNS(=O)(=O)c1ccc(Br)cc1)c1ccccc1-n1cccc1`?
PvdQ inh: inactive; CDK5 inh: inactive; CAL PDZ FP-1: inactive; CAL PDZ FP-2: inactive; DYRK1A inh: inactive; TbMetRS inhib: inactive

Results for Cc1ccc(NC(=O)COC(=O)Cn2ccc(=O)[nH]c2=O)cc1C ?
PvdQ inh: inactive; CDK5 inh: inactive; CAL PDZ FP-1: 40; CAL PDZ FP-2: inactive; DYRK1A inh: inactive; TbMetRS inhib: inactive

Results for COCCNC(=O)C1(C)CCN(C(=O)c2ccc(SC(F)(F)F)cc2)C1 (stereo unspecified) ?
TbMetRS inhib: inactive

Results for CSc1nc(Cl)cc(=O)[nH]1 ?
PvdQ inh: inactive; CDK5 inh: inactive; CAL PDZ FP-1: inactive; CAL PDZ FP-2: inactive; DYRK1A inh: inactive; TbMetRS inhib: inactive

What do the screens show for `Cc1cc(C)n(S(=O)(=O)c2ccc(Cl)cc2)n1`?
PvdQ inh: inactive; CDK5 inh: inactive; CAL PDZ FP-1: inactive; CAL PDZ FP-2: inactive; DYRK1A inh: inactive; TbMetRS inhib: inactive

Results for O=C(O)C(=O)Nc1nc(-c2ccc3c(c2)OCCO3)cs1 ?
PvdQ inh: inactive; CDK5 inh: inactive; CAL PDZ FP-1: inactive; CAL PDZ FP-2: inactive; DYRK1A inh: inactive; TbMetRS inhib: inactive

Results for COC(=O)c1cc(-c2ccc(Br)cc2)on1 ?
PvdQ inh: 92; CDK5 inh: inactive; CAL PDZ FP-1: inactive; CAL PDZ FP-2: inactive; DYRK1A inh: inactive; TbMetRS inhib: inactive

What do the screens show for `COc1ccc(S(=O)(=O)NCCc2ccncc2)cc1`?
PvdQ inh: inactive; CDK5 inh: inactive; CAL PDZ FP-1: 63; CAL PDZ FP-2: inactive; DYRK1A inh: inactive; TbMetRS inhib: inactive

How did COc1ccc(C2=Nn3c(nnc3-c3ccco3)SC2)cc1 do in these assays?
PvdQ inh: inactive; CDK5 inh: inactive; CAL PDZ FP-1: inactive; CAL PDZ FP-2: inactive; DYRK1A inh: inactive; TbMetRS inhib: inactive

Results for c1ccc(-c2nc3ccccc3[nH]2)cc1 ?
PvdQ inh: inactive; CDK5 inh: inactive; CAL PDZ FP-1: inactive; CAL PDZ FP-2: inactive; DYRK1A inh: inactive; TbMetRS inhib: inactive

What do the screens show for `CC(=O)NC(CC(=O)N(C)C1CCCCC1)c1ccccc1` (stereo unspecified)?
PvdQ inh: inactive; CDK5 inh: inactive; CAL PDZ FP-1: inactive; CAL PDZ FP-2: inactive; DYRK1A inh: inactive; TbMetRS inhib: inactive

What do the screens show for `COc1cc2c(cc1OC)C(c1ccc(Br)cc1)NCC2` (stereo unspecified)?
TbMetRS inhib: inactive

What do the screens show for `CCN(CC)S(=O)(=O)c1ccc(NC(=S)NC(=O)CC(C)C)cc1`?
PvdQ inh: inactive; CDK5 inh: inactive; CAL PDZ FP-1: 111.9; CAL PDZ FP-2: inactive; DYRK1A inh: inactive; TbMetRS inhib: inactive

What do the screens show for `Cc1cc(NC(=O)c2cc(F)c(F)cc2Cl)no1`?
PvdQ inh: 92; CDK5 inh: inactive; CAL PDZ FP-1: inactive; CAL PDZ FP-2: inactive; DYRK1A inh: inactive; TbMetRS inhib: inactive

Results for OCCNc1nc(Nc2ccc(O)cc2)nc2ccccc12 ?
PvdQ inh: inactive; CDK5 inh: inactive; CAL PDZ FP-1: inactive; CAL PDZ FP-2: inactive; DYRK1A inh: inactive; TbMetRS inhib: inactive

What do the screens show for `Cc1csc(SC(C)C(=O)NCc2ccc3c(c2)OCO3)n1` (stereo unspecified)?
PvdQ inh: inactive; CDK5 inh: inactive; CAL PDZ FP-1: 64; CAL PDZ FP-2: inactive; TbMetRS inhib: inactive

Results for COc1ccc(C2NCCc3cc(OC)c(OC)cc32)cc1OC (stereo unspecified) ?
PvdQ inh: inactive; CDK5 inh: inactive; CAL PDZ FP-1: 60; CAL PDZ FP-2: inactive; DYRK1A inh: inactive; TbMetRS inhib: inactive

What do the screens show for `COc1cccc(NC(=O)c2ccncc2)c1`?
PvdQ inh: inactive; CDK5 inh: inactive; CAL PDZ FP-1: inactive; DYRK1A inh: inactive; TbMetRS inhib: inactive

What do the screens show for `COc1ccc(NC(C)=O)cc1NC(=O)c1ccc(C#N)cc1`?
PvdQ inh: inactive; CDK5 inh: inactive; CAL PDZ FP-1: 31; CAL PDZ FP-2: inactive; DYRK1A inh: inactive; TbMetRS inhib: inactive

How did O=C(COC(=O)c1ccc2c(c1)OCO2)NCc1ccc(Cl)cc1 do in these assays?
PvdQ inh: inactive; CDK5 inh: inactive; CAL PDZ FP-1: 61.0; DYRK1A inh: inactive; TbMetRS inhib: inactive

How did O=C(CCc1nc2ccccc2[nH]1)N1CCN(C(=O)c2ccco2)CC1 do in these assays?
PvdQ inh: inactive; CDK5 inh: inactive; CAL PDZ FP-1: inactive; CAL PDZ FP-2: inactive; DYRK1A inh: inactive; TbMetRS inhib: inactive

What do the screens show for `COc1ccc(OCCC(=O)OCC(=O)NCc2ccc(F)cc2)cc1`?
PvdQ inh: inactive; CDK5 inh: inactive; CAL PDZ FP-1: 47; CAL PDZ FP-2: inactive; TbMetRS inhib: inactive

Results for O=C(NCCCn1ccnc1)c1nn2c(C(F)(F)F)cc(-c3ccccc3)nc2c1Cl ?
PvdQ inh: 51; CDK5 inh: inactive; CAL PDZ FP-1: inactive; CAL PDZ FP-2: inactive; DYRK1A inh: inactive; TbMetRS inhib: inactive

Results for COc1ccc(NS(=O)(=O)c2ccc(/C=C/C(=O)O)cc2)cc1S(=O)(=O)N1CCOCC1 ?
PvdQ inh: inactive; CDK5 inh: inactive; CAL PDZ FP-1: 44; CAL PDZ FP-2: inactive; DYRK1A inh: inactive; TbMetRS inhib: inactive

How did CCC(C)(C)NC(=O)C1CCN(c2nc(OC)nc(OC)n2)CC1 do in these assays?
PvdQ inh: inactive; CDK5 inh: inactive; CAL PDZ FP-1: 34; CAL PDZ FP-2: inactive; DYRK1A inh: inactive; TbMetRS inhib: inactive

What do the screens show for `CC(=O)O[C@@H](Cc1ccc(O)cc1)C(=O)CC(C)C`?
TbMetRS inhib: inactive

Screening results as filed in PubChem.
